According to PMC9826232 (Chemmedchem, 2022):

Tests used:
NCI‐H441 (G12 V) = experiment: CellTiter-Glo cell viability assay, NCI-H441; type: cell-based; conditions: Homo sapiens, NCI-H441, 72 h, read-out: Cellular activity IC50, NCI‐H441 (G12 V)
How it was run: (§1)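 Cells seeded, then held 24 h at 37 °C/5 % CO2 before test compound in DMSO was added at various concentrations. Plates were incubated a further 72 h at 37 °C, 5 % CO2, humidified. Controls were DMSO vehicle and 10 μM staurosporine. CellTiter-Glo reagent was added at equal volume to the medium, then 2 min shaking and 10 min at room temperature before luminescence (ATP) reading. IC50 from dose-response fit; plates accepted only if Z' ≥0.5, from 16 control values each.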

K‐Ras(G12D) = K‐Ras(G12D) (Homo sapiens, UniProt P01116, G12D); experiment: Nucleotide exchange assay; type: biochemical
K‐Ras(G12D), sequence (P01116 1-188 isoform P01116-2 G12D): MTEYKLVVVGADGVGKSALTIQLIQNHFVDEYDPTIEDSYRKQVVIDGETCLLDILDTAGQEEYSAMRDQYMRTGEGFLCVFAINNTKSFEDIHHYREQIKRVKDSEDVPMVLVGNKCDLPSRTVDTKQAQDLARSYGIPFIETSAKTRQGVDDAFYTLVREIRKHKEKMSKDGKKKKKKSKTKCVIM
How it was run: (§2)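 SOS1 (final 30.2 nM for G12D, 4.6 nM for wild type) and GTP (1 μM final) follow. Incubated overnight at room temperature, then GDP detection reagent for 1 h. Luminescence read; IC50 from sigmoidal curves.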

A549 (G12S) = experiment: CellTiter-Glo cell viability assay, A549; type: cell-based; conditions: Homo sapiens, A549, 72 h, read-out: Cellular activity IC50, A549 (G12S)
How it was run: as §1

SNU‐1 (G12D) = experiment: CellTiter-Glo cell viability assay, SNU-1; type: cell-based; conditions: Homo sapiens, SNU1, 72 h, read-out: Cellular activity IC50, SNU‐1 (G12D)
How it was run: as §1

K‐Ras wild type protein = K‐Ras wild type protein (Homo sapiens, UniProt P01116); experiment: Nucleotide exchange assay; type: biochemical
K‐Ras wild type protein, sequence (P01116 1-188 isoform P01116-2): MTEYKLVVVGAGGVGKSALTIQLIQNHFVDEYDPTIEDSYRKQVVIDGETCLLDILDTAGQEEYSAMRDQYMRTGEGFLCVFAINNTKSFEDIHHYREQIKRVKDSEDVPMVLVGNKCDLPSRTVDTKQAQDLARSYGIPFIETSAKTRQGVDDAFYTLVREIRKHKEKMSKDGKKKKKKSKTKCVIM
How it was run: as §2

[1] = Control assay for nucleotide exchange assay; conditions: 3 mM compound; percent of control
HCT15 (G13D) = experiment: CellTiter-Glo cell viability assay, HCT15; type: cell-based; conditions: Homo sapiens, HCT-15, 72 h, read-out: Cellular activity IC50, HCT15 (G13D)
How it was run: as §1

H358 (G12 C) = experiment: CellTiter-Glo cell viability assay, H358; type: cell-based; conditions: Homo sapiens, NCI-H358, 72 h, read-out: Cellular activity IC50, H358 (G12 C)
How it was run: as §1

pErk in SNU‐1 cells = experiment: HTRF assay of downstream phosphorylation, pErk in SNU-1; type: cell-based; conditions: Homo sapiens, SNU1, read-out: pErk IC50
How it was run: (§3)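 Test compound was given as a 3-fold 8-point series, top 330 μM final, 1 % DMSO, for 1 h. EGF at 3 nM final was then added for 15 min. Cells were lysed 30 min at room temperature. TR-FRET antibody detection followed after 20 h at room temperature; read-out gave IC50.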

tAkt in SNU‐1 cells = experiment: HTRF assay, tAkt in SNU-1; type: cell-based; conditions: Homo sapiens, SNU1, read-out: tAkt IC50
How it was run: as §3

pErk in A375 cells = experiment: HTRF assay of downstream phosphorylation, pErk in A375; type: cell-based; conditions: Homo sapiens, A-375, read-out: pErk IC50
pAkt in SNU‐1 cells = experiment: HTRF assay of downstream phosphorylation, pAkt in SNU-1; type: cell-based; conditions: Homo sapiens, SNU1, read-out: pAkt IC50
How it was run: as §3

tErk in A375 cells = experiment: HTRF assay, tErk in A375; type: cell-based; conditions: Homo sapiens, A-375, read-out: tErk IC50
pAkt in A375 cells = experiment: HTRF assay of downstream phosphorylation, pAkt in A375; type: cell-based; conditions: Homo sapiens, A-375, read-out: pAkt IC50
tErk in SNU‐1 cells = experiment: HTRF assay, tErk in SNU-1; type: cell-based; conditions: Homo sapiens, SNU1, read-out: tErk IC50
How it was run: as §3

tAkt in A375 cells = experiment: HTRF assay, tAkt in A375; type: cell-based; conditions: Homo sapiens, A-375, read-out: tAkt IC50
[2] = system: Ras mutant tumor cell lines; experiment: Tumor cell assays, all tested cell lines; type: cell-based; conditions: read-out: IC50 values for all tested cell lines
How it was run: as §1

[3] = Stability in cell culture medium; type: in vitro ADME
K‐Ras4B = K‐Ras4B (Homo sapiens, UniProt P01116); experiment: NMR titration experiments; type: binding
K‐Ras4B, sequence (P01116 1-188 isoform P01116-2): as above
How it was run: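 GDP-bound K-Ras4B was titrated with test compound and followed by NMR chemical shift perturbation; KD derived from the titration.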

Row | SMILES | IC50 (NCI‐H441 (G12 V)) | IC50 (K‐Ras(G12D)) | IC50 (A549 (G12S)) | IC50 (SNU‐1 (G12D)) | IC50 (K‐Ras wild type protein) | WT %CRTL (3 mM) [1] | IC50 (HCT15 (G13D)) | IC50 (H358 (G12 C)) | IC50 (pErk in SNU‐1 cells) | IC50 (tAkt in SNU‐1 cells) | IC50 (pErk in A375 cells) | IC50 (pAkt in SNU‐1 cells) | IC50 (tErk in A375 cells) | IC50 (pAkt in A375 cells) | IC50 (tErk in SNU‐1 cells) | IC50 (tAkt in A375 cells) | IC50 [2] | cell culture medium stability [3] | stability in cell culture medium ([3]; 24 h) | Kd (K‐Ras4B)
1 | O=S(=O)(NN=C(c1ccc(O)cc1)c1ccc(O)cc1)c1ccccc1 [8 a, N′‐(bis(4‐hydroxyphenyl)methylene)benzene‐sulfonohydrazide] | 157 ± 54 µM | 1310 ± 389 µM | 105 ± 2 µM | 92.1 ± 12 µM | 1030 ± 371 µM | 91% | 113 ± 13 µM | 109 ± 3 µM | – | – | – | – | – | – | – | – | – | – | – | –
2 | O=S(=O)(NN=C(c1ccc(O)cc1)c1ccc(O)cc1)c1ccc(Cl)cc1 [8 c, N′‐(bis(4‐hydroxyphenyl)methylene)‐4‐chlorobenzenesulfonohydrazide] | 102 ± 16 µM | 583 ± 146 µM | 71.3 ± 6.5 µM | 81 ± 26.3 µM | 1050 ± 405 µM | 91% | 85 ± 9.2 µM | 69.8 ± 2.4 µM | 240 µM | 586 µM | 203 µM | 96.6 µM | 255 µM | > 1000 µM | > 875 µM | > 1000 µM | – | – | – | –
3 | O=C(c1nc2cc(O)ccc2[nH]1)c1cc2cccc(O)c2o1 [compound 13, (5‐Hydroxy‐1H‐benzo[d]imidazol‐2‐yl)(7‐hydroxybenzofuran‐ 2‐yl)methanone] | 54.5 ± 0.2 µM | 409 ± 32 µM | – | 52.7 ± 0.3 µM | 334 ± 5 µM | – | – | – | – | – | – | – | – | – | – | – | – | – | – | –
4 | O=C(NN=C(c1ccc(O)cc1)c1ccc(O)cc1)c1ccccc1 [compound 10, N′‐(Bis(4‐hydroxyphenyl)methylene)‐benzohydrazide] | 158 ± 3 µM | > 3000 µM | 112 ± 3 µM | 173 ± 1 µM | > 3000 µM | 93% | – | – | – | – | – | – | – | – | – | – | – | – | – | –
5 | Oc1ccc(C(=NNc2ccc(Cl)cc2)c2ccc(O)cc2)cc1 [7 d, 4,4′‐((2‐(4‐Chlorophenyl)hydrazinylidene)‐methylene)diphenol] | 29.3 ± 4.1 µM | 475 µM | 30.1 ± 9 µM | 31.2 ± 6.8 µM | 1300 ± 417 µM | 84% | 27.4 ± 4.5 µM | 40.2 ± 1 µM | – | – | – | – | – | – | – | – | 20 to 30 µM | 0.4% | – | –
6 | O=S(=O)(NN=C(c1ccc(O)cc1)c1ccc(O)cc1)c1ccc(Br)cc1 [8 d, N′‐(bis(4‐hydroxyphenyl)methylene)‐4‐bromobenzenesulfonohydrazide] | 105 ± 8 µM | 850 ± 120 µM | 91.8 ± 7.4 µM | 88.7 ± 23.9 µM | 2220 ± 519 µM | 93% | 96.6 ± 14.5 µM | 82.8 ± 8.4 µM | – | – | – | – | – | – | – | – | – | – | – | –
7 | O=[N+]([O-])c1ccc(S(=O)(=O)NN=C(c2ccc(O)cc2)c2ccc(O)cc2)cc1 [8 e, N′‐(bis(4‐hydroxyphenyl)methylene)‐4‐nitrobenzenesulfonohydrazide] | 58.4 ± 6.9 µM | 255 µM | 49.8 ± 2.1 µM | 46.8 ± 1.7 µM | 298 ± 196 µM | – | 51.1 ± 1.2 µM | 49.2 ± 0.9 µM | – | – | – | – | – | – | – | – | – | – | – | –
8 | Oc1ccc(C(=NNc2ccc(C(F)(F)F)cc2)c2ccc(O)cc2)cc1 [7 e, 4,4′‐((2‐(4‐(Trifluoromethyl)phenyl)‐hydrazinylidene)methylene)diphenol] | 13.4 ± 2.7 µM | 628 ± 170 µM | 11.9 ± 0.7 µM | 16.7 ± 1.9 µM | 1070 ± 312 µM | 90% | 12.5 ± 1.4 µM | 15.1 ± 1.2 µM | 520 µM | > 1000 µM | > 1000 µM | 431 µM | > 1000 µM | > 1000 µM | > 1000 µM | > 1000 µM | – | – | completely stable | –
9 | N#Cc1ccc(S(=O)(=O)NN=C(c2ccc(O)cc2)c2ccc(O)cc2)cc1 [8 g, N′‐(bis(4‐hydroxyphenyl)methylene)‐4‐cyanobenzenesulfonohydrazide] | > 30 µM | > 3000 µM | > 30 µM | > 30 µM | 1500 ± 572 µM | 86% | > 30 µM | > 30 µM | – | – | – | – | – | – | – | – | – | – | – | –
10 | Oc1ccc(C(=NNc2ccc(F)cc2)c2ccc(O)cc2)cc1 [7 c, 4,4′‐((2‐(4‐Fluorophenyl)hydrazinylidene)‐methylene)diphenol] | 24.7 ± 8.3 µM | 413 ± 28 µM | 28.7 ± 4.7 µM | 23.7 ± 14.4 µM | 1040 ± 427 µM | 83% | 17.6 ± 13.4 µM | 33.7 ± 0.6 µM | 455 µM | > 1000 µM | 415 µM | 95.3 µM | 491 µM | > 1000 µM | > 550 µM | > 1000 µM | 20 to 30 µM | 2.2% | – | –
11 | O=C(c1ccc(O)cc1)c1ccc(O)cc1 [compound 9, 4,4’‐Dihydroxybenzophenone, reference compound] | > 300 µM | 1210 ± 116 µM | > 300 µM | 187 ± 19 µM | 1330 ± 104 µM | – | – | – | – | – | – | – | – | – | – | – | – | – | – | 9100 ± 3900 µM
12 | COc1ccc(S(=O)(=O)NN=C(c2ccc(O)cc2)c2ccc(O)cc2)cc1 [8 b, N′‐(bis(4‐hydroxyphenyl)methylene)‐4‐methoxybenzenesulfonohydrazide] | 260 ± 45 µM | 1290 ± 307 µM | 184 ± 12 µM | 154 ± 30 µM | 1620 ± 565 µM | 89% | 219 ± 43 µM | 161 ± 9 µM | – | – | – | – | – | – | – | – | – | – | – | –
13 | O=S(=O)(NN=C(c1ccc(O)cc1)c1ccc(O)cc1)c1ccc(OC(F)(F)F)cc1 [8 f, N′‐(bis(4‐hydroxyphenyl)methylene)‐4‐(trifluoromethoxy)benzenesulfonohydrazide] | 179 ± 43 µM | 858 ± 55 µM | 111 ± 10 µM | 110 ± 24 µM | 1650 ± 731 µM | 92% | 112 ± 10 µM | 104 ± 3 µM | – | – | – | – | – | – | – | – | – | – | – | –
14 | Oc1ccc(C(=NNc2ccccn2)c2ccc(O)cc2)cc1 [7 f, 4,4′‐((2‐(Pyridin‐2‐yl)hydrazinylidene)‐methylene)diphenol] | 65.8 ± 37.3 µM | 1910 ± 98 µM | 67 ± 1.8 µM | 71.1 ± 11.3 µM | 2610 ± 225 µM | 98% | – | – | – | – | – | – | – | – | – | – | – | – | – | –
